{
  "source": "paper PMC3901358",
  "about": "(Journal of immunology (Baltimore, Md. : 1950), 2010)",
  "key": {"[1]": {"test_system": "CD4^+ T cells from PBLs of melanoma patients", "assay": "In vitro sensitization of PBLs with peptide and intracellular cytokine staining", "type": "cell-based, human", "conditions": "for patients with peptide-specific spontaneous CD4^+ T cells: 16 patients with stage IV LAGE-1^+/NY-ESO-1^+ melanoma, ICS after 10–12 d IVS; for Th1/Th2 Spontaneous Response Test by ICS, response type / Number of IFN-γ–producing CD4^+ T cells / number of IL-5–producing CD4^+ T cells: PBLs, 10–12 d IVS with the peptide, ICS; for Number of IFN-γ–producing CD4^+ T cells / number of IL-5–producing CD4^+ T cells: background subtracted"}, "[2]": {"test_system": "Serum NY-ESO-1– and LAGE-1b–specific Abs", "assay": "ELISA of patient sera on plates coated with peptide or protein", "type": "binding, human", "conditions": "among the 16 patients with NY-ESO-1^+/LAGE-1^+ tumors", "procedure,_shortened": "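Plates coated overnight at 4°C with recombinant NY-ESO-1 protein or 18-aa overlapping LAGE-1b peptides (P132–P210), 1 µg/ml in 15 mM Na₂CO₃/30 mM NaHCO₃ pH 9.6 with 0.02% NaN₃. Blocked overnight at 4°C with PBS/2% BSA. Patient sera (NY-ESO-1⁺/LAGE-1⁺ or negative tumors) in PBS/2% BSA, 4-fold dilution series, 2 h RT. Goat anti-human IgG-AP 1 h RT. Phosphatase substrate 25 min RT, read immediately.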"}, "[3]": {"test_system": "LAGE-1–specific CD4^+ T cell clones", "assay": "IFN-γ ELISPOT, CD4+ T cell clones with peptide-pulsed L.DR cells", "type": "cell-based, human", "conditions": "48-h IFN-γ ELISPOT"}, "[4]": {"conditions": "irrelevant control peptide (1 µg/ml), all healthy donors and patients, 6 h ICS"}},
  "data": [
    {"substance": "HIVpol711–725: irrelevant HIV-derived control peptide in ICS [reference compound]", "values": [
      {"measurement": "mean value of IFN-γ–producing CD4^+ T cells", "setting": "[1]; [4]", "result": 25, "unit": "per 10^5 CD4^+ T cells"},
      {"measurement": "mean value of IL-5–producing CD4^+ T cells", "setting": "[1]; [4]", "result": 22, "unit": "per 10^5 CD4^+ T cells"}
    ]},
    {"substance": "LAGE-1_97–114: 18-aa overlapping synthetic peptide, LAGE-1 positions 97–114; immunodominant epitope (SSPMEAELVRRILSRDAA; UniProt O75638 97-114, looked up, fragment)", "values": [
      {"measurement": "patients with peptide-specific spontaneous CD4^+ T cells", "setting": "[1]", "result": "7 out of 16"},
      {"measurement": "Th1/Th2 Spontaneous Response Test by ICS, response type", "setting": "[1]; patient MP2", "result": "Th2 (0, 100)"},
      {"measurement": "Number of IFN-γ–producing CD4^+ T cells", "setting": "[1]; patient MP2", "result": 0, "unit": "per 10^5 CD4^+ T cells"},
      {"measurement": "number of IL-5–producing CD4^+ T cells", "setting": "[1]; patient MP2", "result": 100, "unit": "per 10^5 CD4^+ T cells"},
      {"measurement": "Th1/Th2 Spontaneous Response Test by ICS, response type", "setting": "[1]; patient MP4", "result": "Th1 (101, 18)"},
      {"measurement": "Number of IFN-γ–producing CD4^+ T cells", "setting": "[1]; patient MP4", "result": 101, "unit": "per 10^5 CD4^+ T cells"},
      {"measurement": "number of IL-5–producing CD4^+ T cells", "setting": "[1]; patient MP4", "result": 18, "unit": "per 10^5 CD4^+ T cells"},
      {"measurement": "Th1/Th2 Spontaneous Response Test by ICS, response type", "setting": "[1]; patient MP6", "result": "Th1 (110, 20)"},
      {"measurement": "Number of IFN-γ–producing CD4^+ T cells", "setting": "[1]; patient MP6", "result": 110, "unit": "per 10^5 CD4^+ T cells"},
      {"measurement": "number of IL-5–producing CD4^+ T cells", "setting": "[1]; patient MP6", "result": 20, "unit": "per 10^5 CD4^+ T cells"},
      {"measurement": "Th1/Th2 Spontaneous Response Test by ICS, response type", "setting": "[1]; patient MP7", "result": "Th2 (0, 435)"},
      {"measurement": "Number of IFN-γ–producing CD4^+ T cells", "setting": "[1]; patient MP7", "result": 0, "unit": "per 10^5 CD4^+ T cells"},
      {"measurement": "number of IL-5–producing CD4^+ T cells", "setting": "[1]; patient MP7", "result": 435, "unit": "per 10^5 CD4^+ T cells"},
      {"measurement": "Th1/Th2 Spontaneous Response Test by ICS, response type", "setting": "[1]; patient MP9", "result": "Th1/Th2 (83, 193)"},
      {"measurement": "Number of IFN-γ–producing CD4^+ T cells", "setting": "[1]; patient MP9", "result": 83, "unit": "per 10^5 CD4^+ T cells"},
      {"measurement": "number of IL-5–producing CD4^+ T cells", "setting": "[1]; patient MP9", "result": 193, "unit": "per 10^5 CD4^+ T cells"},
      {"measurement": "Th1/Th2 Spontaneous Response Test by ICS, response type", "setting": "[1]; patient MP15", "result": "Th1/Th2 (60, 530)"},
      {"measurement": "Number of IFN-γ–producing CD4^+ T cells", "setting": "[1]; patient MP15", "result": 60, "unit": "per 10^5 CD4^+ T cells"},
      {"measurement": "number of IL-5–producing CD4^+ T cells", "setting": "[1]; patient MP15", "result": 530, "unit": "per 10^5 CD4^+ T cells"},
      {"measurement": "Th1/Th2 Spontaneous Response Test by ICS, response type", "setting": "[1]; patient MP16", "result": "Th1 (170, 0)"},
      {"measurement": "Number of IFN-γ–producing CD4^+ T cells", "setting": "[1]; patient MP16", "result": 170, "unit": "per 10^5 CD4^+ T cells"},
      {"measurement": "number of IL-5–producing CD4^+ T cells", "setting": "[1]; patient MP16", "result": 0, "unit": "per 10^5 CD4^+ T cells"}
    ]},
    {"substance": "LAGE-1_104–121: 18-aa overlapping synthetic peptide, LAGE-1 positions 104–121; immunodominant epitope (LVRRILSRDAAPLPRPGA; UniProt O75638 104-121, looked up, fragment)", "values": [
      {"measurement": "patients with peptide-specific spontaneous CD4^+ T cells", "setting": "[1]", "result": "10 out of 16"},
      {"measurement": "Th1/Th2 Spontaneous Response Test by ICS, response type", "setting": "[1]; patient MP1", "result": "Th1/Th2 (213, 79)"},
      {"measurement": "Number of IFN-γ–producing CD4^+ T cells", "setting": "[1]; patient MP1", "result": 213, "unit": "per 10^5 CD4^+ T cells"},
      {"measurement": "number of IL-5–producing CD4^+ T cells", "setting": "[1]; patient MP1", "result": 79, "unit": "per 10^5 CD4^+ T cells"},
      {"measurement": "Th1/Th2 Spontaneous Response Test by ICS, response type", "setting": "[1]; patient MP2", "result": "Th2 (0, 110)"},
      {"measurement": "Number of IFN-γ–producing CD4^+ T cells", "setting": "[1]; patient MP2", "result": 0, "unit": "per 10^5 CD4^+ T cells"},
      {"measurement": "number of IL-5–producing CD4^+ T cells", "setting": "[1]; patient MP2", "result": 110, "unit": "per 10^5 CD4^+ T cells"},
      {"measurement": "Th1/Th2 Spontaneous Response Test by ICS, response type", "setting": "[1]; patient MP3", "result": "Th1 (130, 0)"},
      {"measurement": "Number of IFN-γ–producing CD4^+ T cells", "setting": "[1]; patient MP3", "result": 130, "unit": "per 10^5 CD4^+ T cells"},
      {"measurement": "number of IL-5–producing CD4^+ T cells", "setting": "[1]; patient MP3", "result": 0, "unit": "per 10^5 CD4^+ T cells"},
      {"measurement": "Th1/Th2 Spontaneous Response Test by ICS, response type", "setting": "[1]; patient MP5", "result": "Th1/Th2 (505, 80)"},
      {"measurement": "Number of IFN-γ–producing CD4^+ T cells", "setting": "[1]; patient MP5", "result": 505, "unit": "per 10^5 CD4^+ T cells"},
      {"measurement": "number of IL-5–producing CD4^+ T cells", "setting": "[1]; patient MP5", "result": 80, "unit": "per 10^5 CD4^+ T cells"},
      {"measurement": "Th1/Th2 Spontaneous Response Test by ICS, response type", "setting": "[1]; patient MP6", "result": "Th1/Th2 (351, 185)"},
      {"measurement": "Number of IFN-γ–producing CD4^+ T cells", "setting": "[1]; patient MP6", "result": 351, "unit": "per 10^5 CD4^+ T cells"},
      {"measurement": "number of IL-5–producing CD4^+ T cells", "setting": "[1]; patient MP6", "result": 185, "unit": "per 10^5 CD4^+ T cells"},
      {"measurement": "Th1/Th2 Spontaneous Response Test by ICS, response type", "setting": "[1]; patient MP7", "result": "Th2 (0, 543)"},
      {"measurement": "Number of IFN-γ–producing CD4^+ T cells", "setting": "[1]; patient MP7", "result": 0, "unit": "per 10^5 CD4^+ T cells"},
      {"measurement": "number of IL-5–producing CD4^+ T cells", "setting": "[1]; patient MP7", "result": 543, "unit": "per 10^5 CD4^+ T cells"},
      {"measurement": "Th1/Th2 Spontaneous Response Test by ICS, response type", "setting": "[1]; patient MP8", "result": "Th1/Th2 (341, 221)"},
      {"measurement": "Number of IFN-γ–producing CD4^+ T cells", "setting": "[1]; patient MP8", "result": 341, "unit": "per 10^5 CD4^+ T cells"},
      {"measurement": "number of IL-5–producing CD4^+ T cells", "setting": "[1]; patient MP8", "result": 221, "unit": "per 10^5 CD4^+ T cells"},
      {"measurement": "Th1/Th2 Spontaneous Response Test by ICS, response type", "setting": "[1]; patient MP9", "result": "Th1/Th2 (205, 65)"},
      {"measurement": "Number of IFN-γ–producing CD4^+ T cells", "setting": "[1]; patient MP9", "result": 205, "unit": "per 10^5 CD4^+ T cells"},
      {"measurement": "number of IL-5–producing CD4^+ T cells", "setting": "[1]; patient MP9", "result": 65, "unit": "per 10^5 CD4^+ T cells"},
      {"measurement": "Th1/Th2 Spontaneous Response Test by ICS, response type", "setting": "[1]; patient MP12", "result": "Th1 (270, 0)"},
      {"measurement": "Number of IFN-γ–producing CD4^+ T cells", "setting": "[1]; patient MP12", "result": 270, "unit": "per 10^5 CD4^+ T cells"},
      {"measurement": "number of IL-5–producing CD4^+ T cells", "setting": "[1]; patient MP12", "result": 0, "unit": "per 10^5 CD4^+ T cells"},
      {"measurement": "Th1/Th2 Spontaneous Response Test by ICS, response type", "setting": "[1]; patient MP14", "result": "Th1 (400, 0)"},
      {"measurement": "Number of IFN-γ–producing CD4^+ T cells", "setting": "[1]; patient MP14", "result": 400, "unit": "per 10^5 CD4^+ T cells"},
      {"measurement": "number of IL-5–producing CD4^+ T cells", "setting": "[1]; patient MP14", "result": 0, "unit": "per 10^5 CD4^+ T cells"}
    ]},
    {"substance": "LAGE-1b118–135: 18-aa overlapping synthetic peptide, LAGE-1b positions 118–135; immunodominant epitope (RPGAVLKDFTVSGNLLFM; LAGE-1b; UniProt O75638 118-135, looked up, fragment)", "values": [
      {"measurement": "patients with peptide-specific spontaneous CD4^+ T cells", "setting": "[1]", "result": "9 out of 16"}
    ]},
    {"substance": "LAGE-1b167–184: 18-aa overlapping synthetic peptide, LAGE-1b positions 167–184 (DLRTPKHKVSEQRPGTPG; LAGE-1b; UniProt O75638 167-184, looked up, fragment)", "values": [
      {"measurement": "number of patients with high titers of LAGE-1b Abs recognizing the peptide", "setting": "[2]", "result": 4}
    ]},
    {"substance": "LAGE-1b188–210: overlapping synthetic peptide, LAGE-1b positions 188–210 (PEGAQGDGCRGVAFNVMFSAPHI; LAGE-1b; UniProt O75638 188-210, looked up, fragment)", "values": [
      {"measurement": "number of patients with high titers of LAGE-1b Abs recognizing the peptide", "setting": "[2]", "result": 4}
    ]},
    {"substance": "NY-ESO-1_104–121: NY-ESO-1 peptide overlapping the LAGE-1_104–121 sequence, control (LARRSLAQDAPPLPVPGV; UniProt P78358 104-121, looked up, fragment)", "values": [
      {"measurement": "recognition of peptide by LAGE-1_104–121–specific CD4^+ T cell clone 116/12", "setting": "[3]", "result": "did not recognize"}
    ]}
  ]
}
